In data set [1] the test system is Salmonella enterica subsp. enterica serovar Typhimurium. Put plainly: Inhibition of SPI-1 T3SS in Salmonella typhimurium assessed as reduction in SPI-1 T3SS substrates by measuring SopB protein level at 5 to 100 uM after 4 hrs by Coomassie staining based SDS-PAGE method. The procedure, abridged:
(§1)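 Overnight S. Typhimurium cultures were diluted 1:30 into LB (10 g/L NaCl) and grown 4 h with or without compound. Culture supernatant (1 mL) was precipitated overnight at 4 °C with TCA (10% final). Pellets were spun at 14,000 rpm for 30 min, acetone-washed, and dried. Proteins were resolved on 4–20% SDS-PAGE, Coomassie-stained, and imaged.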

Data set [2] shares this test system. Put plainly: Inhibition of SPI-1 T3SS in Salmonella typhimurium assessed as reduction in SPI-1 T3SS substrates by measuring SipA protein level at 5 to 100 uM after 4 hrs by Coomassie staining based SDS-PAGE method. In short, it runs like this:
as §1

The test system is the same in data set [3]. Put plainly: Inhibition of SPI-1 T3SS in Salmonella typhimurium assessed as reduction in SPI-1 T3SS substrates by measuring FliD protein level at 5 to 100 uM after 4 hrs by Coomassie staining based SDS-PAGE method. The procedure, abridged:
as §1

The test system is the same in data set [4]. Put plainly: Inhibition of SPI-1 T3SS in Salmonella typhimurium assessed as reduction in SPI-1 T3SS substrates by measuring SipC protein level at 5 to 100 uM after 4 hrs by Coomassie staining based SDS-PAGE method. The procedure, abridged: as §1
The test system is the same in data set [5]. Put plainly: Inhibition of SPI-1 T3SS in Salmonella typhimurium assessed as reduction in SPI-1 T3SS substrates by measuring FliC protein level at 5 to 100 uM after 4 hrs by Coomassie staining based SDS-PAGE method. The procedure, abridged:
as §1

For data set [6] the test system is unchanged. Put plainly: Inhibition of SPI-1 T3SS in Salmonella typhimurium assessed as reduction in SPI-1 T3SS substrates by measuring SipB protein level at 5 to 100 uM after 4 hrs by Coomassie staining based SDS-PAGE method. The procedure, abridged: as §1
For data set [7] the test system is unchanged. Put plainly: Inhibition of SPI-1 T3SS in Salmonella typhimurium assessed as reduction in SPI-1 T3SS substrates by measuring SipA protein level at 100 uM after 4 hrs by Coomassie staining based SDS-PAGE method. The procedure, abridged:
as §1

Data set [8] has the same test system. Put plainly: Inhibition of SPI-1 T3SS in Salmonella typhimurium assessed as reduction in SPI-1 T3SS substrates by measuring FliC protein level at 100 uM after 4 hrs by Coomassie staining based SDS-PAGE method. The procedure, abridged: as §1
Data set [9] shares this test system. Put plainly: Inhibition of SPI-1 T3SS in Salmonella typhimurium assessed as reduction in SPI-1 T3SS substrates by measuring SipC protein level at 100 uM after 4 hrs by Coomassie staining based SDS-PAGE method. The procedure, abridged: as §1
Data set [10] shares this test system. Put plainly: Inhibition of SPI-1 T3SS in Salmonella typhimurium assessed as reduction in SPI-1 T3SS substrates by measuring SopB protein level at 100 uM after 4 hrs by Coomassie staining based SDS-PAGE method. In short, it runs like this:
as §1

Data set [11] has the same test system. Put plainly: Inhibition of SPI-1 T3SS in Salmonella typhimurium assessed as reduction in SPI-1 T3SS substrates by measuring SipB protein level at 100 uM after 4 hrs by Coomassie staining based SDS-PAGE method. In short, it runs like this: as §1
Data set [12] has the same test system. Put plainly: Inhibition of SPI-1 T3SS in Salmonella typhimurium assessed as reduction in SPI-1 T3SS substrates by measuring FliD protein level at 100 uM after 4 hrs by Coomassie staining based SDS-PAGE method. The procedure, abridged:
as §1

Data set [13] relates to Salmonella typhimurium. Put plainly: Effect on SopE2-CPG2-HA fusion protein expression expressed in Salmonella typhimurium at 0.39 to 100 uM after 4 hrs by Western blot method. Particulars: salmonella enterica subsp. enterica serovar typhimurium. It is filed as ADME. In short, it runs like this: (§2)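 SopE2-CPG2-HA reporter strain grown overnight at 37 °C in LB (10 g/L NaCl) with 50 μg/mL ampicillin, diluted 1:30, then grown 4 h with compound or DMSO/H2O control (<1% of volume). Bacterial lysates were examined for reporter level.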
A general note: A western blot detects proteins with antibodies after separation by electrophoresis.

The subject of data set [14] is HeLa. Put plainly: Inhibition of SPI-1 T3SS in Salmonella typhimurium infected in human HeLa cells assessed as reduction in bacterial invasion at 100 uM after 30 mins by flow cytometry. It is filed as cell-based. As to conditions: Salmonella enterica subsp. enterica serovar Typhimurium. In short, it runs like this: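 Strain IR715 was pre-grown 4 h in LB (1/33 dilution) with compound or DMSO, then added to HeLa cells (DMEM/10% FBS) at MOI 10 with compound. Plates were spun 5 min at 1000×g, infected 30 min at 37 °C, then given gentamicin 100 ug/mL for 30 min. Cells were fixed, saponin-permeabilised, stained with anti-Salmonella serum plus AlexaFluor 488 secondary, and 30,000 cells counted. Values normalised to DMSO; triplicate.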
Background: Flow cytometry measures light scatter and fluorescence of single cells or particles in a stream.

Data set [15] concerns Salmonella typhimurium. Put plainly: Effect on SopE2-CPG2-HA fusion protein expression expressed in Salmonella typhimurium using Glu-CyFur as substrate at 0.39 to 100 uM after 4 hrs by fluorescence assay. As to conditions: salmonella enterica subsp. enterica serovar typhimurium. It is filed as ADME. The procedure, abridged:
as §2

Data set [16] relates to HeLa. Put plainly: Inhibition of SPI-1 T3SS in Salmonella typhimurium infected in human HeLa cells assessed as reduction in bacterial invasion at 100 uM after 30 mins by immunofluorescence analysis. Particulars: Salmonella enterica subsp. enterica serovar Typhimurium. The class given is cell-based. In short, it runs like this:
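HeLa cells on glass coverslips were infected and stained as for the flow protocol (MOI 10, 30 min, gentamicin chase, anti-Salmonella serum/AlexaFluor 488), with nuclei counterstained by TOPRO-3. Extracellular bacteria were imaged without permeabilisation or gentamicin.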

A short description of data set [17]: Inhibition of SPI-1 T3SS in Salmonella typhimurium expressing SopE2-CPG2-HA fusion protein assessed as reduction in type 3 protein secretion using Glu-CyFur as substrate after 4 hrs by fluorescence assay. Also on record: species or system Salmonella enterica subsp. enterica serovar Typhimurium. The procedure, abridged: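 Reporter strain was grown 4 h at 37 °C with compound after a 1:30 dilution, and OD600 was checked. Culture supernatant was mixed with 50 mM Tris, 0.1 mM ZnCl2, pH 7.4, 0.1% Brij-97 and 10 μM Glu-CyFur. Fluorescence (ex 563/em 610 nm) was read kinetically for 2 h. Inhibition came from the rate versus DMSO/H2O control, and IC50 from an exponential decay fit.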

Data set [18] has as its system Salmonella typhimurium. Put plainly: Effect on growth of Salmonella typhimurium at 100 uM. As to conditions: salmonella enterica subsp. enterica serovar typhimurium.

The results in this text go back to ChEMBL document CHEMBL4020703, “Epigallocatechin-3-gallate inhibits bacterial virulence and invasion of host cells” (Bioorg Med Chem, 2017).

The source made the active and inactive calls. The rule behind the calls is not given here.

`O=C(N/N=C/c1cc(Br)cc(Br)c1O)c1ccc([N+](=O)[O-])cc1`: the inhibition result in [1], in data set [2], in data set [3], in data set [4], in [5] and in [6] was “Active” throughout.
Turning to `O=c1cc(-c2ccccc2)oc2cc(O)cc(O)c12`, the inhibition result in data set [7], in data set [8], in [9], in [10], in data set [11] and in data set [12] was “inactive” in each case.
`O=C(O[C@@H]1Cc2c(O)cc(O)cc2O[C@@H]1c1cc(O)c(O)c(O)c1)c1cc(O)c(O)c(O)c1` [EPIGALOCATECHIN GALLATE]: the Activity entry with Salmonella typhimurium [13], with Salmonella typhimurium [15] and in the data set with Salmonella typhimurium [18] was “Non-Toxic” in each case. Besides, the inhibition result in data set [1], in data set [2], in data set [4] and in data set [6] was “Dose-dependent effect” in each case. Moreover, the inhibition result (with HeLa [14]; in data set [3]; in data set [5]; in the data set on HeLa [16]) was “Active” throughout. In addition, in data set [17], the IC50 was determined as 2.15 µM.
Regarding `O=C(O[C@@H]1Cc2c(O)cc(O)cc2O[C@@H]1c1ccc(O)c(O)c1)c1cc(O)c(O)c(O)c1`, the inhibition result in data set [1], in [2], in data set [4] and in data set [6] was “Dose-dependent effect” throughout. The inhibition entry in data set [3] and in data set [5] was “Active” throughout.
Consider `O=c1cc(-c2ccccc2)oc2cc(O)c(O)c(O)c12`, for which the inhibition entry in [1], in data set [2], in [3], in data set [4], in [5] and in [6] was “Active” each time.

As a reminder, the IC50 is the concentration that gives 50% inhibition.
